A selection: hits, their analogues and other compounds. The true share with any hit is near 1.4%.
FXIa inh 1536: inhibitors of human coagulation factor XIa | AID 798 | actives 0.14% (n = 220,000) | inhibition, % at 5 µM | P03951 | purified FXIa, Boc-Glu-Ala-Arg-AMC fluorogenic substrate;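 active means inhibition of at least 40%; inactive means inhibition below 40%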;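 further: fluorescence of freed AMC excited at 355 nm; 0% = enzyme without compound and 100% = no enzyme blank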
Furin inh: human furin inhibition; purified furin, fluorogenic substrate cleavage; inhibition, % at 20 µM or 30 µM; actives 0.061% (n = 220,000); in the data active means inhibition above about 25%
KLK5 inh: inhibitors of human kallikrein 5; inhibition, % at 5 µM; actives 0.59% (n = 210,000); recombinant hK5, fluorogenic AMC substrate cleavage;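 active means inhibition of 40% or more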;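 further: 0% = enzyme controls without compound and 100% = no-enzyme blanks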
Target sequence (Q9Y337 67-293 limits assumed): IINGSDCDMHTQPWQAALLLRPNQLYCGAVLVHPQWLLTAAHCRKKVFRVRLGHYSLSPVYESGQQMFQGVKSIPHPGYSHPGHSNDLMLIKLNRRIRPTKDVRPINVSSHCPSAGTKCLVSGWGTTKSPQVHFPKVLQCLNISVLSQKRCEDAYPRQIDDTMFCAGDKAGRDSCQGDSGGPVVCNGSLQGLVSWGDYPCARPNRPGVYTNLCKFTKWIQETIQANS
FXIIa inh 1536: inhibitors of human coagulation factor XIIa. P00748. purified FXIIa, Boc-QGR-AMC fluorogenic substrate, 2 h. inhibition, % at 5 µM. actives 0.3% (n = 220,000); in the data active means inhibition above about 40%;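 further: 0% = enzyme with no compound and 100% = blank without enzyme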
m-calpain inh: blocks pig calpain II enzyme activity; purified calpain II, fluorogenic peptide substrate, 30 min; inhibition, % at 16 µM; actives 0.37% (n = 220,000); AID 1236;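 active means inhibition above about 50%, limit read from the data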
thrombin 1536: thrombin (human) inhibition; P00734; alpha-thrombin, Boc-VPR-AMC fluorogenic substrate cleavage; inhibition, % at 5 µM; actives 0.26% (n = 220,000); AID 1046;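 active means inhibition at or above 40%; inactive means inhibition below 40%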;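 further: 0% = enzyme with no compound and 100% = wells without enzyme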
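signal = AMC fluorescence, 355/460 nm | material = human alpha-thrombin enzyme | control set = enzyme without compound as high, wells lacking enzyme as low | times = reaction at room temperature | read-out basis = percent inhibition scaled between no-compound controls and no-enzyme blanks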
The depositor's hits bear a star; . = not tested or not shown.

SMILES | FXIa inh 1536 | Furin inh | KLK5 inh | FXIIa inh 1536 | m-calpain inh | thrombin 1536
CCc1c(C)nc2ccc(Br)cc2c1SCCC#N | -5 | -6 | -5 | -5 | 2 | -7
O=C(CN1C(=O)CS/C1=C\c1nc(-c2ccc(Cl)cc2)cs1)Nc1cccnc1Cl | -4 | -7 | -7 | -3 | -10 | -11
CCN(/N=C/c1ccc(Cl)cc1)c1cc(=O)n(C)c(=O)[nH]1 | 25 | 13 | 10 | 20 | 26 | 3
COCCn1c(-c2ccc(-c3ccc([N+](=O)[O-])cc3Br)o2)nc2c1c(=O)[nH]c(=O)n2CC(C)C | 0 | -12 | 1 | 4 | -149 | -11
CCCc1cc(=O)oc2c3c(c4c(c12)OC(C)(C)C=C4)OC(C)C(C)C3O (stereo not given) | 3 | 7 | -3 | 9 | 26 | -7
COc1ccc2c(c1)C(c1ccc([N+](=O)[O-])cc1)=NNC(c1ccco1)=N2 | -3 | -9 | 42* | 8 | 20 | 5
O=C1c2cccc(Sc3ccccc3)c2C(=O)c2c(Sc3ccccc3)cccc21 | -1 | -6 | -2 | 6 | 50* | -3
Cc1cc2ncn(S(=O)(=O)N3CCOCC3)c2cc1C | 3 | 27* | 47* | 18 | 7 | 80*
CCCCCCCCCCCCCCCC[n+]1cccc2ccccc21 | 5 | -7 | -7 | 2 | 99* | -4
CC(C)(C)NC(=O)NC(=O)COC(=O)Cn1cnc2ccccc2c1=O | -4 | -21 | 0 | 4 | -10 | -1
CCS(=O)(=O)N1CCCC(c2nc(-c3cccc(OC)c3)no2)C1 (stereo not given) | 5 | -6 | 40* | 19 | 0 | 15
CC(=O)c1[nH]c(C)c(C(C)=O)c1C | 3 | -11 | 47* | 30 | 11 | 8
CCCOP(=O)(OCCC)C1(Nc2ccc(C)cc2)CCCCC1 | -27 | 26* | 2 | 20 | 4 | 9
CCc1nnc(NC(=O)c2ccc(NC(=O)C(C)C)cc2)s1 | 43* | -10 | 0 | 4 | -10 | 2
COc1ccc(NC(=O)C2CCCCN2S(=O)(=O)c2ccc(F)cc2)c(OC)c1 (stereo not given) | 1 | -9 | 41* | 23 | 12 | 11
NC1=NS(=O)(=O)NC1c1ccc(Br)cc1 (stereo not given) | 1 | -18 | 2 | 13 | 9 | 1
CCOC(=O)N1CCC(NC(=O)c2cc(C(=O)Nc3ccc(S(=O)(=O)N4CCCCC4)cc3)ccc2CO)CC1 | -4 | -10 | . | 0 | 18 | 1
O=C(NNC(=O)c1cccs1)c1ccc(Br)o1 | 43* | -15 | -14 | 18 | -4 | 17
COC(=O)CC1C(=O)NCCN1C(=O)CSc1nnnn1-c1ccc(OC)cc1 (stereo not given) | -1 | -11 | 2 | 9 | 13 | -8
O=C(CSC1CCCCC1)Nc1nccs1 | 18 | -25 | 54* | 27 | 3 | 104*
COc1ccc(N2CCN(C(=O)CNS(=O)(=O)c3ccc(C)cc3)CC2)cc1 | -1 | -22 | 1 | 7 | -48 | -7
CC1(C)CC(=O)C=C(NNC(=O)c2cccnc2)C1 | 20 | -6 | 65* | 29 | 15 | 21
CC(=O)c1c(C)[nH]c(C(=O)CSc2nnc(C)s2)c1C | 28 | -13 | 52* | 25 | 2 | 40
O=[N+]([O-])c1cccc(-c2nnc(C3CC3)o2)c1 | 5 | -18 | 6 | 1 | 18 | -5
NC(=O)c1ccsc1NC(=O)c1nc(-c2ccccc2)n(-c2ccccc2)n1 | 3 | -22 | -37 | 8 | -343 | 44*
SMILES | FXIa inh 1536 | Furin inh | KLK5 inh | FXIIa inh 1536 | m-calpain inh | thrombin 1536
COc1cccc(CNc2nc3ccc(C)cc3n3cnnc23)c1 | 3 | -24 | 5 | 11 | -63 | 0
CN(C)S(=O)(=O)N(CC(=O)Nc1ccccc1)c1ccccc1 | 4 | -11 | -5 | 14 | -23 | 2
O=[N+]([O-])c1ccc(Sc2cccc[n+]2[O-])c2nonc12 | -7 | 3 | 3 | 5 | 22 | -1
c1ccc(Nc2cccc(Nc3ccccc3)c2)cc1 | 10 | -10 | 48* | 17 | 44 | 14
O=[N+]([O-])c1ccc(OCCO)c(P(=O)(c2ccccc2)c2ccccc2)c1 | 70* | 2 | 33 | 24 | 6 | 7
COc1ccc(NC(=O)CC2C(=O)N(c3ccc(F)cc3)C(=S)N2NC(=O)c2ccc(Cl)cc2)cc1 (stereo not given) | 7 | -9 | -13 | 6 | -12 | 0
CCN(Cc1ccccc1)c1ccc(/C=N/NC(=O)c2cccc(S(=O)(=O)N3CCOCC3)c2)cc1 | 12 | 2 | 56* | 20 | -96 | 20
COc1cc(/C=C/C(=O)OCC(=O)NC(=O)NC(C)C)ccc1O | -2 | 27* | -2 | 0 | -16 | -15
O=C1N=C(N2CCCC2C(=O)O)S/C1=C\c1ccco1 (stereo not given) | 12 | 2 | 23 | 14 | 23 | 0
COc1ccc(N(C(=O)Cn2nnc(-c3ccccc3F)n2)C(C(=O)NCC2CCCO2)c2ccc(Cl)cc2)cc1 (stereo not given) | -3 | -25 | -1 | 4 | 67* | -8
C=CCNc1oc(-c2ccc(OCC)cc2)nc1C#N | -8 | -13 | -3 | -5 | -229 | -8
Cc1ccc(-c2cc(C(=O)Nc3ccc(S(=O)(=O)Nc4cc(C)on4)cc3)c3ccccc3n2)c(C)c1 | 6 | -17 | 7 | 72* | -30 | 3
COC(=O)c1ccc(NC2(C#N)C(=O)Nc3ccccc32)cc1 (stereo not given) | 4 | 31* | -21 | 9 | 46 | -4
Cc1cc(C)n2nc(SCC(=O)Nc3ccc(F)cc3)nc2n1 | 17 | -30 | -17 | 41* | 17 | -4
COc1ccc(NC(=O)CN2CCN(c3nc(-c4ccc(F)cc4)cs3)CC2)c(OC)c1 | 3 | -8 | 7 | 12 | 56* | -2
COc1ccc(N(CC(=O)NCc2cccnc2)S(=O)(=O)c2ccccc2[N+](=O)[O-])c(OC)c1 | 3 | -30 | 9 | 12 | -20 | -2
CC(=O)Nc1ccc(C(C#N)c2ccccc2)cc1 (stereo not given) | -5 | -26 | -2 | 1 | 6 | -10
C/C(=N\NS(=O)(=O)c1ccc(C)c([N+](=O)[O-])c1)c1cc2ccccc2o1 | 12 | -6 | 107* | 15 | -12 | 6
O=C(NNc1c(Cl)cc(Cl)cc1Cl)c1n[nH]c(=O)c2ccccc12 | 21 | -1 | 36 | 74* | 18 | 28
CCCc1cc(=O)n2[nH]cnc2n1 | 18 | -13 | -4 | 22 | -16 | -1
O=P(CCO)(c1ccccc1)c1ccccc1 | -4 | -31 | -4 | . | -25 | -8
CCc1ccc(C2CC(c3ccccc3)n3ncnc3N2)cc1 (stereo not given) | -15 | -11 | 45* | -9 | 19 | -4
CC(NC(=O)c1cnc2n(c1=O)CCS2)c1ccccc1 (stereo not given) | -5 | -12 | 41* | 5 | 13 | -2

Compound activity deposited in PubChem by several laboratories.
